According to PubChem BioAssay AID602171 (The Scripps Research Institute Molecular Screening Center, 2012):

Molecular target: Aryl hydrocarbon receptor (Homo sapiens) (UniProt P35869)
Assay: DRE-driven luciferase activation via AHR – HG2L7.5c1 HepG2 cells, luminescence, AHR activator project, late-stage follow-up (AID 602171)
Settings: HG2L7.5c1 HepG2 DRE-luciferase reporter, 24 h, at 10 µM, active compounds read high
Summary of the method: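 Measure: % of maximal TCDD activation | Assay system: HepG2 (HG2L7.5c1) cells with DRE-driven luciferase reporter | Detection: Firefly luciferase luminescence of lysed cells | Times: Cells plated 12-24 h, compound exposure 24 h at 37 °C | Benchmarks: TCDD at maximal inducing level as positive reference | Doses: Single 10 µM nominal dose from powder samples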

Chain of Aryl hydrocarbon receptor (Homo sapiens) (P35869 whole entry, looked up): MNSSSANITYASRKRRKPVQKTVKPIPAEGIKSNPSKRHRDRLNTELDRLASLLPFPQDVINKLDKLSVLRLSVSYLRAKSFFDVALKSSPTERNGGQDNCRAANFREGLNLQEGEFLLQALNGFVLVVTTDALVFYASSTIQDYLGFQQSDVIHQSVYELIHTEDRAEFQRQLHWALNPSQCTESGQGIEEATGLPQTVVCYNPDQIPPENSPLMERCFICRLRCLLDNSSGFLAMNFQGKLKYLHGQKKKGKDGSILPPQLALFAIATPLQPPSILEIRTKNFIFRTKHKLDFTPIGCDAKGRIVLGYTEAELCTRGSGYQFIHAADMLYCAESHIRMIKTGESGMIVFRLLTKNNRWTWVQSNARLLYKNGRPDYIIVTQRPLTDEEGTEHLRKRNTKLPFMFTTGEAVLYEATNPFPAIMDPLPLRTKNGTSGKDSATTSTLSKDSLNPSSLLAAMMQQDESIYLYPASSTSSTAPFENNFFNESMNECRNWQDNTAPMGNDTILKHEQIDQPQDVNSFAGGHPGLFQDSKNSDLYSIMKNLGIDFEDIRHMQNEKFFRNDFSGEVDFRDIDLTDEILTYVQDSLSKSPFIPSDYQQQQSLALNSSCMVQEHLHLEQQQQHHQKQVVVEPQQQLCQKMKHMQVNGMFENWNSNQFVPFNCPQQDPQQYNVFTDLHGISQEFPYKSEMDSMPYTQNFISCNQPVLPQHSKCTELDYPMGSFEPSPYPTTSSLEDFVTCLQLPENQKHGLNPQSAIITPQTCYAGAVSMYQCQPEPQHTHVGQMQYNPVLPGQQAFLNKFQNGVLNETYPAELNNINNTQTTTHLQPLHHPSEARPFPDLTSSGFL

| SMILES | activation (% of TCDD max) [%] |
| --- | --- |
| Cn1c(C(=O)N2CCC(C(N)=O)CC2)cc2cc(Cl)ccc21 | 48 |
| O=C(Nc1ccon1)c1cnc2sccn2c1=O | 75 |
| Cc1ccc(-c2cc(-c3cccs3)[nH]n2)c(O)c1 | 99 |
| CN1CCN(CCCNC(=O)c2cc3c(-c4ccc(Cl)cc4)nn(C)c3s2)CC1 | 111 |
| CN(C)c1nc(N)nc(-c2nc3ccccc3s2)n1 | 105 |
| Cc1nnc(N2C(=O)c3cccc4c([N+](=O)[O-])ccc(c34)C2=O)s1 | 98 |
| CCOC(=O)Cc1cc(-c2ccc(O)cc2)nc2ccc3ccccc3c12 | 109 |
| Cn1c(N)c(C(=O)Nc2ccccc2F)sc1=S | 106 |
| Cc1cc(Nc2ccc(Br)cc2)n2nc(C)nc2n1 | 88 |
| O=C(CN1CCOCC1)Nc1nc2ccc([N+](=O)[O-])cc2s1 | 85 |
| CCC(=O)Nc1cc(OC)c(NC(=O)c2ccccc2)cc1OC | 89 |
| COc1cc2c(cc1NC(=O)Nc1ccc(C)cc1)oc1ccccc12 | 146 |
| CCCC(=O)Nc1nn(C)c2nc3cc(C)ccc3cc12 | 34 |
| COc1ccc(C(=O)Nc2cc(OC)c(NC(=O)c3ccco3)cc2OC)cc1 | 125 |

Second part, the molecule after the results:

| activation (% of TCDD max) [%] | SMILES |
| --- | --- |
| 41 | CCOc1ccc(-c2cc(C)n3nc(C(N)=O)cc3n2)cc1 |
| 166 | Cc1ccc(Nc2ncccc2C(N)=O)cc1 |
| 78 | Cc1nc(N)nc(Nc2ccc(Cl)cc2)c1Br |
| 126 | CCOc1ccccc1NC(=O)c1ccc2nccnc2c1 |
| 82 | Cc1csc(SCC(=O)Nc2ccc(Cl)cn2)n1 |
| 165 | COc1ccc(Cl)cc1C(=O)Nc1ccc(N(C)C(C)=O)cc1 |
| 52 | COc1ccccc1C(=O)Nc1ccc(N2CCCCC2)cc1 |
| 36 | COc1ccccc1NC(=O)c1ccc2c(c1)nnn2C |
| 88 | COc1ccccc1NC(=O)c1ccc(C(=O)Nc2ccccc2OC)nc1 |
| 113 | COc1cc2ccccc2cc1C(=O)Nc1ccc(C)cc1 |
| 117 | Cc1ccccc1-c1nc(-c2cccnc2)no1 |
| 86 | Cc1c(-c2ccn[nH]2)cc(NC(=O)c2ccc(Cl)cc2)c(=O)n1N |
| 55 | COc1ccccc1NC(=O)Nc1cccnc1 |
| 44 | O=C(Nc1cccc(Cl)c1)c1cccnn1 |
| 128 | COc1ccc(NC(=O)c2cccc3c(Br)cccc23)cc1 |
| 104 | CC(=O)c1ccc(NC(=O)c2cc(Cl)nc3ccccc23)cc1 |
| 71 | COC(=O)c1ccccc1NC(=O)Cn1ccnc1 |
| 197 | O=C1c2ccccc2-c2nc3ccccc3nc21 |
| 132 | CCOc1ccc(NC(=O)c2cc3ccccc3cc2OC)cc1 |
